Test results reported in ChEMBL document CHEMBL3286335, “Synthesis of 2,3,6-trideoxy sugar triazole hybrids as potential new broad spectrum antimicrobial agents” (Eur J Med Chem, 2014).
In brackets after ≈: the same amount, converted by molar mass.

What was measured:
Assay type in all cases: functional
Cryptococcus neoformans = test: Antimicrobial activity against Cryptococcus neoformans after 72 hrs by microbroth dilution method
Procedure, shortened: (§1)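 Broth microdilution per NCCLS guidelines. Bacteria in Mueller-Hinton broth; fungi in MOPS-buffered RPMI 1640. Test compounds at 50-0.36 µg/mL, standard drugs over 32-0.0018 µg/mL. Inoculum 1-5 × 10^3 cells/mL, 35 °C in a moist chamber. A492 read at 24 h for bacteria, 48 h for C. albicans, 72 h for A. fumigatus, C. neoformans and S. schenckii, 96 h for T. mentagrophytes. MIC taken as 90% growth inhibition relative to growth control.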

Aspergillus fumigatus = test: Antimicrobial activity against Aspergillus fumigatus after 72 hrs by microbroth dilution method; procedure, shortened: as §1
Klebsiella pneumoniae = test: Antimicrobial activity against Klebsiella pneumoniae ATCC 27736 after 24 hrs by microbroth dilution method; settings: ATCC 27736, 24 h; procedure, shortened: as §1
Pseudomonas aeruginosa = test: Antimicrobial activity against Pseudomonas aeruginosa ATCC BAA-427 after 24 hrs by microbroth dilution method; settings: ATCC BAA-427, 24 h; procedure, shortened: as §1
Staphylococcus aureus [1] = test: Antimicrobial activity against Staphylococcus aureus ATCC 25923 after 24 hrs by microbroth dilution method; settings: ATCC 25923, 24 h; procedure, shortened: as §1
[2] = test system: Trichophyton mentagrophytes; test: Antimicrobial activity against Trichophyton mentagrophytes after 96 hrs by microbroth dilution method; procedure, shortened: as §1
Staphylococcus aureus [3] = test: Antimicrobial activity against methicillin-resistant Staphylococcus aureus after 24 hrs by microbroth dilution method
Procedure, shortened: (§2)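 Microbroth dilution in Mueller Hinton broth, following NCCLS guidelines. Test compounds were run at 50-0.36 µg/mL against an initial inoculum of 1-5 × 10^3 cells/mL. Plates were incubated in a moist chamber at 35 °C, and absorbance at 492 nm was read after 24 h. MIC was taken as 90% growth inhibition relative to the growth control.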

Sporothrix schenckii = test: Antimicrobial activity against Sporothrix schenckii after 72 hrs by microbroth dilution method; procedure, shortened: as §1
Staphylococcus aureus [4] = test: Antimicrobial activity against vancomycin-resistant Staphylococcus aureus after 24 hrs by microbroth dilution method; procedure, shortened: as §2
Candida albicans = test: Antimicrobial activity against Candida albicans after 48 hrs by microbroth dilution method; procedure, shortened: as §1
Escherichia coli = test: Antimicrobial activity against Escherichia coli ATCC 9637 after 24 hrs by microbroth dilution method; settings: ATCC 9637, 24 h; procedure, shortened: as §1

Compound	MIC (Cryptococcus neoformans) [µg/mL]	MIC (Aspergillus fumigatus) [µg/mL]	MIC (Klebsiella pneumoniae) [µg/mL]	MIC (Pseudomonas aeruginosa) [µg/mL]	MIC (Staphylococcus aureus [1]) [µg/mL]	MIC [2] [µg/mL]	MIC (Staphylococcus aureus [3]) [µg/mL]	MIC (Sporothrix schenckii) [µg/mL]	MIC (Staphylococcus aureus [4]) [µg/mL]	MIC (Candida albicans) [µg/mL]	MIC (Escherichia coli) [µg/mL]
CCCCCCCCc1cn(C[C@H]2O[C@H](OCCC(C)C)C=C[C@@H]2O)nn1	25 (≈ 65.9 µM)	> 50	> 50	> 50	> 50	50 (≈ 132 µM)	> 50	> 50	> 50	> 50	> 50
CC(C)CO[C@@H]1C=CC(=O)[C@@H](Cn2cc(CCCCl)nn2)O1	> 50	> 50	50 (≈ 153 µM)	> 50	12.5 (≈ 38.1 µM)	> 50	> 50	50 (≈ 153 µM)	> 50	50 (≈ 153 µM)	> 50
CC(C)CCO[C@@H]1C=CC(=O)[C@@H](Cn2cc(CCCC=O)nn2)O1	> 50	> 50	50 (≈ 149 µM)	> 50	> 50	25 (≈ 74.5 µM)	> 50	12.5 (≈ 37.3 µM)	> 50	> 50	> 50
CC(C)CCO[C@@H]1C=CC(=O)[C@@H](Cn2cc(CCCCOC(=O)C(C)(C)C)nn2)O1	50 (≈ 119 µM)	25 (≈ 59.3 µM)	12.5 (≈ 29.7 µM)	50 (≈ 119 µM)	12.5 (≈ 29.7 µM)	25 (≈ 59.3 µM)	> 50	12.5 (≈ 29.7 µM)	> 50	> 50	50 (≈ 119 µM)
CC(C)CCO[C@@H]1C=CC(=O)[C@@H](Cn2cc(CCBr)nn2)O1	12.5 (≈ 33.6 µM)	50 (≈ 134 µM)	50 (≈ 134 µM)	> 50	12.5 (≈ 33.6 µM)	6.25 (≈ 16.8 µM)	> 50	25 (≈ 67.2 µM)	> 50	12.5 (≈ 33.6 µM)	> 50
CC(C)CCO[C@@H]1C=CC(=O)[C@@H](Cn2cc(-c3ccccn3)nn2)O1	> 50	> 50	6.25 (≈ 18.3 µM)	> 50	6.25 (≈ 18.3 µM)	12.5 (≈ 36.5 µM)	12.5 (≈ 36.5 µM)	25 (≈ 73 µM)	12.5 (≈ 36.5 µM)	> 50	> 50
CC(C)CCO[C@@H]1C=CC(=O)[C@@H](Cn2cc(C3CCCC3)nn2)O1	50 (≈ 150 µM)	50 (≈ 150 µM)	50 (≈ 150 µM)	50 (≈ 150 µM)	50 (≈ 150 µM)	50 (≈ 150 µM)	> 50	50 (≈ 150 µM)	> 50	25 (≈ 75 µM)	50 (≈ 150 µM)
CC(C)CCO[C@@H]1C=CC(=O)[C@@H](Cn2cc(C3CC3)nn2)O1	25 (≈ 81.9 µM)	> 50	> 50	> 50	6.25 (≈ 20.5 µM)	6.25 (≈ 20.5 µM)	> 50	12.5 (≈ 40.9 µM)	> 50	12.5 (≈ 40.9 µM)	> 50
CC(C)CCO[C@@H]1C=CC(=O)[C@@H](Cn2cc(CCCN3C(=O)c4ccccc4C3=O)nn2)O1	50 (≈ 110 µM)	> 50	> 50	> 50	6.25 (≈ 13.8 µM)	25 (≈ 55.2 µM)	25 (≈ 55.2 µM)	50 (≈ 110 µM)	25 (≈ 55.2 µM)	25 (≈ 55.2 µM)	> 50
CC(C)CCO[C@@H]1C=CC(=O)[C@@H](Cn2ccnn2)O1	50 (≈ 188 µM)	> 50	> 50	> 50	25 (≈ 94.2 µM)	> 50	> 50	> 50	> 50	50 (≈ 188 µM)	50 (≈ 188 µM)
CC(C)CCO[C@@H]1C=CC(=O)[C@@H](Cn2cc(CCn3cc(C4CC4)nn3)nn2)O1	50 (≈ 125 µM)	> 50	> 50	> 50	25 (≈ 62.4 µM)	> 50	> 50	> 50	> 50	50 (≈ 125 µM)	> 50
CC(C)CCO[C@@H]1C=CC(=O)[C@@H](Cn2cc(CCn3cc(-c4ccccc4)nn3)nn2)O1	50 (≈ 115 µM)	> 50	> 50	> 50	50 (≈ 115 µM)	50 (≈ 115 µM)	> 50	50 (≈ 115 µM)	> 50	50 (≈ 115 µM)	> 50
CC1(C)S[C@@H]2[C@H](NC(=O)[C@H](N)c3ccccc3)C(=O)N2[C@H]1C(=O)O [AMPICILLIN]	–	–	12.5 (≈ 35.8 µM)	> 50	12.5 (≈ 35.8 µM)	–	0.78 (≈ 2.23 µM)	–	0.78 (≈ 2.23 µM)	–	50 (≈ 143 µM)
O=C(O)c1cn(C2CC2)c2cc(N3CCNCC3)c(F)cc2c1=O [CIPROFLOXACIN]	–	–	0.01 (≈ 0.0302 µM)	0.09 (≈ 0.272 µM)	0.09 (≈ 0.272 µM)	–	0.38 (≈ 1.15 µM)	–	0.38 (≈ 1.15 µM)	–	–
Clc1ccccc1C(c1ccccc1)(c1ccccc1)n1ccnc1 [CLOTRIMAZOLE]	0.25 (≈ 0.725 µM)	8 (≈ 23.2 µM)	–	–	–	2 (≈ 5.8 µM)	–	4 (≈ 11.6 µM)	–	0.25 (≈ 0.725 µM)	–
OC(Cn1cncn1)(Cn1cncn1)c1ccc(F)cc1F [FLUCONAZOLE]	2 (≈ 6.53 µM)	> 32	–	–	–	16 (≈ 52.2 µM)	–	4 (≈ 13.1 µM)	–	1 (≈ 3.27 µM)	–
Nc1nc(=O)[nH]cc1F [FLUCYTOSINE]	0.13 (≈ 1.01 µM)	> 32	–	–	–	> 32	–	> 32	–	0.25 (≈ 1.94 µM)	–
CN[C@@H]1[C@@H](O)[C@@H](O[C@@H]2[C@@H](O)[C@H](O[C@H]3O[C@H]([C@@H](C)NC)CC[C@H]3N)[C@@H](N)C[C@H]2N)OC[C@]1(C)O [GENTAMICIN C1]	–	–	1.56 (≈ 3.27 µM)	0.39 (≈ 0.817 µM)	0.39 (≈ 0.817 µM)	–	1.56 (≈ 3.27 µM)	–	1.56 (≈ 3.27 µM)	–	1.56 (≈ 3.27 µM)
COc1cccc(OC)c1C(=O)N[C@@H]1C(=O)N2[C@@H]1SC(C)(C)[C@@H]2C(=O)O [METHICILLIN]	–	–	6.25 (≈ 16.4 µM)	> 50	0.04 (≈ 0.105 µM)	–	–	–	–	–	50 (≈ 131 µM)
Clc1ccc(COC(Cn2ccnc2)c2ccc(Cl)cc2Cl)c(Cl)c1 (configuration not stated) [MICONAZOLE]	12.5 (≈ 30 µM)	12.5 (≈ 30 µM)	–	–	–	0.78 (≈ 1.87 µM)	–	3.12 (≈ 7.5 µM)	–	25 (≈ 60.1 µM)	–
CN[C@H](CC(C)C)C(=O)N[C@H]1C(=O)N[C@@H](CC(N)=O)C(=O)N[C@H]2C(=O)N[C@H]3C(=O)N[C@H](C(=O)N[C@H](C(=O)O)c4cc(O)cc(O)c4-c4cc3ccc4O)[C@H](O)c3ccc(c(Cl)c3)Oc3cc2cc(c3O[C@@H]2O[C@H](CO)[C@@H](O)[C@H](O)[C@H]2O[C@H]2C[C@](C)(N)[C@H](O)[C@H](C)O2)Oc2ccc(cc2Cl)[C@H]1O [VANCOMYCIN]	–	–	12.5 (≈ 8.63 µM)	> 50	12.5 (≈ 8.63 µM)	–	–	–	–	–	12.5 (≈ 8.63 µM)
